Data set [1] concerns Neu7 astrocytes. Put plainly: disaccharide composition of secreted CSPGs. Format: cell-based.
The test system of data set [2] is Sult1c1. Put plainly: Sult1c1 counter-screen. The settings on record: concentrations tested 3-100 μM. The format is biochemical. On the technique in general: The purpose of a counterscreen is to sort out artefacts and off-target activity.
Data set [3] concerns the target T1, chondroitin 4-O-sulfotransferase Chst11 (Homo sapiens, UniProt Q9NPF2).
T1 sequence (Q9NPF2 1-352): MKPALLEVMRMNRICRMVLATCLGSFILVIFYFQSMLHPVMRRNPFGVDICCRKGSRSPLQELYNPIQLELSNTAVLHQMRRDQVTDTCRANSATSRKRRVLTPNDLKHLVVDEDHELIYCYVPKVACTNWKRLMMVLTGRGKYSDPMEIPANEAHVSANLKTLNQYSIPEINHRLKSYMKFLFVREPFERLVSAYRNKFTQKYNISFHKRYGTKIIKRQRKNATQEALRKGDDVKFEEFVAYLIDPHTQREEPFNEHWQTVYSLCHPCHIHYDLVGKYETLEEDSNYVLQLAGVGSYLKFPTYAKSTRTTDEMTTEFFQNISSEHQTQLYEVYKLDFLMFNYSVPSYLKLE
The data set is described as follows: sulfotransferase specificity panel. The format is biochemical.

Data set [4] relates to Neu7 astrocytes. Put plainly: cell-surface CS-E expression, immunostaining with CS-E-specific antibody. The format is cell-based. The method, boiled down: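 Neu7 astrocytes were treated with test compound, with chlorate as comparator. Cells were co-stained with a CS-E-specific antibody and the nuclear stain DAPI, and average anti-CS-E fluorescence per condition was quantified from images. Mean ± S.E.M. of three experiments, 20-100 cells per experiment.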

A short description of data set [5]: in vivo pharmacokinetics after intravenous injection. Set-up: species or system rats. The conditions noted are these: rat, 3 mg/kg.
The test system of data set [6] is NIH3T3 fibroblasts. The data set is described as follows: CS-E expression in fibroblasts. The format is cell-based.
Data set [7] has as its system DRG neurons. The data set is described as follows: in vitro CSPG boundary assay. The conditions noted are these: CSPGs from treated vs untreated Neu7 astrocytes. Format: cell-based, rat. Put shortly:
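Boundary assay: purified CSPGs from Neu7 astrocytes treated with or without test compound were mixed with Texas Red dye and spotted onto glass coverslips. DRG neurons were plated on the coverslips, and the percentage of neurites crossing the CSPG boundary was scored. Mean ± S.E.M. from five experiments, 20-40 cells each.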

The target of data set [8] is T2, chondroitin 2-O-sulfotransferase Ust (Homo sapiens, UniProt Q9Y2C2).
T2 sequence (Q9Y2C2 1-406): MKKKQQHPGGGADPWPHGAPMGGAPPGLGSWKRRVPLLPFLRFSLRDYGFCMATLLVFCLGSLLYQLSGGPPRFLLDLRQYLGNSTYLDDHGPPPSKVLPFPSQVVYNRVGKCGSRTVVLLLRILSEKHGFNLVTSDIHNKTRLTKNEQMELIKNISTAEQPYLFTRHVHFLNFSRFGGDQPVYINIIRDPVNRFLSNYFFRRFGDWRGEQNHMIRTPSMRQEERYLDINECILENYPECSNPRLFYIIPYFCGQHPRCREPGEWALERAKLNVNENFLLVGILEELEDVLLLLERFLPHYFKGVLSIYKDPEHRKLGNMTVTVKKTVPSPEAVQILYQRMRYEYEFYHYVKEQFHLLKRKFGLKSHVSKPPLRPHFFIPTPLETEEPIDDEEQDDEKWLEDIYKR
Put plainly: sulfotransferase specificity panel. The format is biochemical.

In data set [9] the target is T3, Sult2b1b (Homo sapiens, UniProt O00204).
T3 sequence (O00204 1-365): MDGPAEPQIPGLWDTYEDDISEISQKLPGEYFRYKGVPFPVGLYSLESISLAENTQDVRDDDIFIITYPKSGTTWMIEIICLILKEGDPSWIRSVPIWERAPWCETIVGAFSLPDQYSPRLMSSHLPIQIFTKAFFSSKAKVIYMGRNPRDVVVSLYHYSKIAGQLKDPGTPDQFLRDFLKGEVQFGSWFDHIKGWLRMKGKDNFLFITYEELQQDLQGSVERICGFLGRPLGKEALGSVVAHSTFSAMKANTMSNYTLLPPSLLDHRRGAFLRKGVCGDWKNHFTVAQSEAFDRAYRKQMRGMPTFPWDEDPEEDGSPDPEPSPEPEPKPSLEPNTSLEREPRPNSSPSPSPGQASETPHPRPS
The data set is described as follows: sulfotransferase specificity panel. Format: biochemical.

The target of data set [10] is T4, Chst15 (Homo sapiens, UniProt Q7LFX5).
T4 sequence (Q7LFX5 1-561): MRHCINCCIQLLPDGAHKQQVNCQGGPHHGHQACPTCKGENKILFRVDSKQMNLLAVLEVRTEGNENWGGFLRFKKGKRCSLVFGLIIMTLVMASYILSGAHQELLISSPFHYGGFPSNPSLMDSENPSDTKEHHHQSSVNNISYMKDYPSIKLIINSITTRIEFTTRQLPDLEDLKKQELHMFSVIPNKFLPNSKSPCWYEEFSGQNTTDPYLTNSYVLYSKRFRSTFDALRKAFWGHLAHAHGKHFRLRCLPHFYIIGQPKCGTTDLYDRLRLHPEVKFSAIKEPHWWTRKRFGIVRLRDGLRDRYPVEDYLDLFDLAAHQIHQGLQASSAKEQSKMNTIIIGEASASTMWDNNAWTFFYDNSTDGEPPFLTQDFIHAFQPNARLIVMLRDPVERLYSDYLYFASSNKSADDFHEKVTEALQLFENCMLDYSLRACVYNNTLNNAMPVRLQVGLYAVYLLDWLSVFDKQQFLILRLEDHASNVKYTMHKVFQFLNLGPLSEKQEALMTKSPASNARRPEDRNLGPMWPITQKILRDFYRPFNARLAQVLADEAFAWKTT
The data set is described as follows: pre-incubation and ten-fold dilution experiments. Format: biochemical.

The target of data set [11] is heparan 3-O-sulfotransferase Hs3st1 (Homo sapiens, UniProt O14792). The data set is described as follows: sulfotransferase specificity panel. The format is biochemical.
Chain of heparan 3-O-sulfotransferase Hs3st1 (O14792 21-307): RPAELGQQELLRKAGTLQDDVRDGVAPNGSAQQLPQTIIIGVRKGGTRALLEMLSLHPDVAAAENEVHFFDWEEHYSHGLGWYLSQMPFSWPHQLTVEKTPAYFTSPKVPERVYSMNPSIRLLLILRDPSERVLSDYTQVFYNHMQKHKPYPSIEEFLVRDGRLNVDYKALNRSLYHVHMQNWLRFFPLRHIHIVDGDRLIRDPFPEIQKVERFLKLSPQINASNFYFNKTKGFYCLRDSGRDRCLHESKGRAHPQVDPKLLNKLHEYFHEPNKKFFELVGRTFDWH
Data set [12] addresses T5, Sult1e1 (Homo sapiens, UniProt P49888).
T5 sequence (P49888 1-294): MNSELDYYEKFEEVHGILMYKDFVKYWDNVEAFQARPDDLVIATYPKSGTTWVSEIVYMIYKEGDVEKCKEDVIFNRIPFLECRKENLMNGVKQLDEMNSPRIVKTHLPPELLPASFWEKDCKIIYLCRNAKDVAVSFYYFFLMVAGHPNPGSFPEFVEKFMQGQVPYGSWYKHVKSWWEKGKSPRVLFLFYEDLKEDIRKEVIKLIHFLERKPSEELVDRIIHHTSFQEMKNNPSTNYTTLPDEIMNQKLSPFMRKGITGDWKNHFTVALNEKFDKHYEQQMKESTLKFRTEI
Put plainly: sulfotransferase specificity panel. The format is biochemical.

For data set [13], the target named is T6, Sult2b1a (Homo sapiens, UniProt O00204).
T6 sequence (O00204 1-350 isoform O00204-2): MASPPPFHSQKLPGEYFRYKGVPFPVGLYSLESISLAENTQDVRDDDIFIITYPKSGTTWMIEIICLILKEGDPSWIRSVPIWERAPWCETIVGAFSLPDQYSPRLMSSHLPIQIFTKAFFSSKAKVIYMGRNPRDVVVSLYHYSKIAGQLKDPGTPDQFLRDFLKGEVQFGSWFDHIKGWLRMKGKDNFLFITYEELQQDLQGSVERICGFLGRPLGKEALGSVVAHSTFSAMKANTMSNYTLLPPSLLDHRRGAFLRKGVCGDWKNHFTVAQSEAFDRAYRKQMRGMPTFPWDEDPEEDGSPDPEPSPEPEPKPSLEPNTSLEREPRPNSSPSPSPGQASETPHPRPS
Put plainly: sulfotransferase specificity panel. Format: biochemical.

The nature of data set [14]: liver microsome stability. The format is in vitro ADME. The settings on record: human. On the technique in general: Liver microsomes are vesicles of endoplasmic reticulum, rich in cytochrome P450 enzymes.
Data set [15] deals with T4, Chst15. Put plainly: [35S]-labeling assay. Format: biochemical. The conditions noted are these: 25 μM of inhibitor; normalized to the inhibition by compound 19; three independent measurements.
Data set [16] is described as follows: liver microsome stability. The conditions noted are these: rat. Format: in vitro ADME.
Data set [17] has as its target T4, Chst15. The data set is described as follows: enzyme-coupled fluorescence assay. Format: biochemical.
For data set [18], the target named is T4, Chst15. The data set is described as follows: sulfotransferase specificity panel. The format is biochemical.
A short description of data set [19]: liver microsome stability. The format is in vitro ADME. The conditions noted are these: mouse.
The mark [20] stands for this setting: high concentrations of sodium chlorate, compared to untreated cells.

For `COc1cc(/C=C(\C#N)C(=O)Nc2ccc(Cl)cc2Cl)cc(Br)c1O` [Compound 34], in [1] (Astrocyte, read-out: reduction in the CS-E sulfation motif on secreted CSPGs), the inhibition at 25 µM came to 67.8 ± 10.9%. Moreover, the “activity against Sult1c1” value in data set [2] is “no activity”. The IC50 (as a rule, the concentration at which inhibition is half-maximal) in data set [3] was in the range of 2000 to 2500 nM; in [8], 2000 to 2500 nM; in data set [9], 19 to 42 µM; in data set [11] it was 2000 to 2500 nM; in [12], 19 to 42 µM; in [13] it was 19 to 42 µM. Also, in data set [18], the IC50 is 2000 to 2500 nM. For the same compound, the “cell-surface CS-E expression” value in [4] (10 μM or 25 μM) is on record as “significant, dose-dependent decrease”. In addition, the clearance (as a rule, a measure of how efficiently the substance is removed, as volume per time) in [5] came out at 21 mL/min/kg. In addition, in [5], the half-life (as a rule, the time needed for the level to fall by half in the phase considered) is 96 min. For the same compound, the CS-E expression entry in data set [6] was “significant loss of CS-E expression”. In addition, in [7], the “neurite crossing of CSPG boundary” value is “crossed more freely”. Also, the “effect of pre-incubation time on Chst15 inhibition” value in data set [10] (inhibitor pre-incubated with Chst15 for various lengths of time) is listed as “Longer pre-incubation times lead to greater inhibition of the enzyme”. For the same compound, the “Chst15 activity in ten-fold dilution experiments” value in data set [10] (up to 100 μM of 34) is “rapidly restored”. Further, the “stability in liver microsomes based on intrinsic clearance” value in data set [14], in data set [16] and in data set [19] was “good stability” each time. For the same compound, the “Relative Inhibition” value in data set [15] is 1.35 ± 0.12. In addition, the mode of inhibition entry is given as “mixed mode of inhibition” in [17] (CS-A substrate concentration varied) and “competitive mode of inhibition” in data set [17] (PAPS concentration varied, fixed CS-A (10 mM)). In addition, the Ki (commonly a measure of affinity in units of concentration, obtained from inhibition or displacement) was 1430 nM in data set [17] (CS-A substrate concentration varied, pseudo first-order PAPS concentration) and 770 nM in data set [17] (PAPS concentration varied, fixed CS-A acceptor substrate (10 mM)). Moreover, the “specificity for GAG sulfotransferases compared to cytosolic sulfotransferases” value in data set [18] (GAG vs cytosolic sulfotransferases) is recorded as 8- to 18 fold.
Consider `[Na+].[O-][Cl+2]([O-])[O-]` [sodium chlorate], for which, in data set [1] (setting [20]), the “decrease in CS-E of secreted CSPGs” value was determined as 31.6 ± 10.9% and the “increase in uCS of secreted CSPGs” value is given as 39.7 ± 15.6%. Also, the “cell-surface CS-E expression” value in [4] (doses as high as 25 mM, compared to 34) was “did not reduce CS-E levels to as large an extent”.

Source of the values: article PMC5896753 (ACS chemical biology, 2017).
